Reference: ChEMBL document CHEMBL4251623, “Synthesis and evaluation of 2-(3-arylureido)pyridines and 2-(3-arylureido)pyrazines as potential modulators of Aβ-induced mitochondrial dysfunction in Alzheimer's disease” (Eur J Med Chem, 2018)

Experiments:
[1] = species: Mus musculus; test: Inhibition of amyloid beta (1 to 42)-induced mPTP opening in mouse HT22 cells assessed as reduction in mitochondrial membrane potential loss by measuring green to red fluorescence ratio at 5 uM preincubated for 10 mins followed by amyloid beta (1 to 42) addition and measured every 1 hr for 3 hrs by JC1 staining based fluorescence assay relative to control; format: cell-based; design: scale not given: the % may be the effect or the level left
How it was run: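 HT-22 cells (30,000/well) were seeded one day before and loaded with 7.5 µM final JC-1 in phenol red-free Opti-MEM for 1 h 15 min at 37 °C, then washed with PBS. Compound (5 µM) was added for 10 min at 37 °C, then Aβ1-42 (5 µM). Red (ex/em 530/580 nm) and green (485/530 nm) fluorescence were read hourly for 3 h. Green/red ratio was expressed versus Aβ alone (100%), as mean of duplicates.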

[2] = tested on: HT-22; test: Toxicity in mouse HT22 cells assessed as ATP production level at 5 uM after 7 hrs by luciferase based assay relative to control; format: cell-based; conditions: ht-22, 7 h
How it was run: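 HT-22 cells (10,000/well, seeded the day before; DMEM, 10% FBS, 37 °C, 5% CO2) were exposed to compound (5 µM per footnote) without Aβ for 7 h at 37 °C. Cells were lysed in 1% Triton X-100/TBST, equal protein (BCA) was taken, and ATP was measured with a luciferase kit. Result is % ATP production relative to vehicle; mean of duplicates.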

[3] = Cytotoxicity against mouse HT22 cells assessed as cell viability at 5 uM after 24 hrs by MTT assay relative to control; format: cell-based, HT-22; conditions: read-out: Activity
How it was run: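 HT-22 cells (5000/well) got compound at 5 µM for 24 h at 37 °C. MTT was added for 2 h, then solubilizer (10% Triton X-100 in isopropanol, 0.1 M HCl) for 1 h at room temperature. Absorbance was read at 570 nm, vehicle-subtracted, and expressed as % viability; mean of duplicates.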

[4] = species: Mus musculus; test: Inhibition of amyloid beta (1 to 42)-induced mPTP opening in mouse HT22 cells assessed as protection against amyloid beta (1 to 42)-induced deterioration of ATP production by measuring ATP recovery at 5 uM preincubated for 10 mins followed by amyloid beta (1 to 42) addition and measured after 7 hrs relative to control; format: cell-based; design: scale not given: the % may be the effect or the level left
How it was run: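 HT-22 cells (10,000/well, seeded the day before) got compound for 10 min at 37 °C, then Aβ1-42; per footnote, both were at 5 µM. After 7 h at 37 °C, cells were washed, lysed in 1% Triton X-100/TBST and protein-normalized by BCA. ATP was measured with a luciferase kit. Aβ-injured level was set to 0 and vehicle to 100% recovery; mean of duplicates.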

[5] = species: Mus musculus; test: Inhibition of amyloid beta (1 to 42)-induced mPTP opening in mouse HT22 cells assessed as neuroprotective activity against amyloid beta (1 to 42)-induced toxicity at 5 uM measured after 24 hrs by MTT assay relative to control; format: cell-based
How it was run: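 HT-22 cells (5000/well) were pretreated with compound for 10 min, then Aβ1-42 was added, both at 5 µM, for 24 h at 37 °C. Viability was read by MTT (2 h; acidic Triton/isopropanol solubilization; A570). Aβ-treated viability was set to 0 and vehicle to 100% protection; mean of duplicates.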

`O=C(Nc1ncccc1OCc1ccc(Cl)cc1)Nc1cccc2ccccc12` gave an Activity [1] of 52%.

In the case of `O=C(Nc1ccc(Cl)c(Cl)c1)Nc1ncccc1OCc1ccccc1Cl`, the Activity [1] is reported as 36%, the Activity [2] is reported as 123% and the viability at 24 h, 5 µM [3] is reported as 60%.

Work on `O=C(Nc1cccc(Cl)c1)Nc1ncccc1OCc1cccc(Cl)c1` yielded an Activity [1] of 55%.

In the case of `O=C(Nc1ccccc1F)Nc1ncccc1OCc1ccc(Cl)cc1`, the Activity [1] is reported as 27%.

Work on `NC(=O)CN1CCCC1=O` [PIRACETAM] yielded an Activity [2] of 88%, an Activity [4] of 127% and a percent protection against Aβ1-42 toxicity [5] of 29%.

Molecule `O=C(Nc1cccc(F)c1)Nc1nccnc1OCc1ccccc1` has an Activity [1] of 111%.

For `O=C(Nc1ccccc1)Nc1ncccc1OCc1cccc(Cl)c1`, the Activity [1] was 14%, the Activity [2] was 109% and the viability at 24 h, 5 µM [3] was 98%. For the same molecule, the Activity [4] was 90% and the percent protection against Aβ1-42 toxicity [5] was 31%.

For `O=C(Nc1ccccc1)Nc1ncccc1OCc1cccc(F)c1`, the Activity [1] was 23%.

With `O=C(Nc1cccc(Cl)c1)Nc1ncccc1OCc1ccc(Cl)cc1` the Activity [1] was 46%.

For `O=C(Nc1cccc(F)c1)Nc1nccnc1OCc1cccc(F)c1`, the Activity [1] was 98%.

Work on `O=C(Nc1cccc(F)c1)Nc1ncccc1OCc1ccc(Cl)cc1` yielded an Activity [1] of 15%.

`Cc1ccc(NC(=O)Nc2ncccc2OCc2cccc(F)c2)cc1` gave an Activity [1] of 22%.

For `O=C(Nc1ccccc1F)Nc1ncccc1OCc1ccccc1Cl`, the Activity [1] was 38%.

For `Cc1ccc(NC(=O)Nc2ncccc2OCc2ccccc2Cl)cc1`, the Activity [1] was 22%.

Work on `O=C(Nc1cccc(Cl)c1)Nc1ncccc1OCc1ccccc1Cl` yielded an Activity [1] of 25%, an Activity [2] of 124% and a viability at 24 h, 5 µM [3] of 84%. It also gave an Activity [4] of 91% and a percent protection against Aβ1-42 toxicity [5] of 21%.

With `O=C(Nc1ccccc1F)Nc1ncccc1OCc1ccc(F)cc1` the Activity [1] was 27%.

With `O=C(Nc1ccc(Cl)c(Cl)c1)Nc1ncccc1OCc1ccccc1` the Activity [1] was 19%.

For `O=C(Nc1ccc(Cl)c(Cl)c1)Nc1nccnc1OCc1cccc(F)c1`, the Activity [1] was 101%.

With `O=C(NCc1ccccc1)Nc1ncccc1OCc1cccc(F)c1` the Activity [1] was 9%.

Molecule `Cc1ccc(NC(=O)Nc2ncccc2OCc2cccc(Cl)c2)cc1` has an Activity [1] of 26%, an Activity [2] of 108% and a viability at 24 h, 5 µM [3] of 95%. For the same molecule, the Activity [4] was 54% and the percent protection against Aβ1-42 toxicity [5] was 17%.

`O=C(NCc1ccccc1)Nc1nccnc1OCc1cccc(F)c1` showed an Activity [1] of 69%.

For `O=C(Nc1cccc(F)c1)Nc1ncccc1OCc1cccc(F)c1`, the Activity [1] was 34%.

Molecule `O=C(Nc1ccccc1F)Nc1ncccc1OCc1cccc(F)c1` has an Activity [1] of 23%.

`O=C(Nc1ncccc1OCc1cccc(Cl)c1)Nc1cccc2ccccc12` showed an Activity [1] of 106%.

In the case of `O=C(Nc1ccc(C(F)(F)F)cc1)Nc1ncccc1OCc1ccc(Cl)cc1`, the Activity [1] is reported as 91%.

In the case of `O=C(Nc1cccc(F)c1)Nc1ncccc1OCc1ccccc1Cl`, the Activity [1] is reported as 32%, the Activity [2] is reported as 106% and the viability at 24 h, 5 µM [3] is reported as 86%. It also gave an Activity [4] of 78% and a percent protection against Aβ1-42 toxicity [5] of 14%.

For `Cc1ccc(NC(=O)Nc2ncccc2OCc2ccc(Cl)cc2)cc1`, the Activity [1] was 44%.

In the case of `O=C(Nc1cccc(Cl)c1)Nc1ncccc1OCc1ccc(F)cc1`, the Activity [1] is reported as 91%.

With `O=C(Nc1ccccc1F)Nc1ncccc1OCc1cccc(Cl)c1` the Activity [1] was 11%, the Activity [2] was 104% and the viability at 24 h, 5 µM [3] was 115%. It also gave an Activity [4] of 43% and a percent protection against Aβ1-42 toxicity [5] of 67%.

`O=C(Nc1cccc(F)c1)Nc1ncccc1OCc1cccc(Cl)c1` gave an Activity [1] of 13%, an Activity [2] of 99% and a viability at 24 h, 5 µM [3] of 91%. It also gave an Activity [4] of 69% and a percent protection against Aβ1-42 toxicity [5] of 38%.

With `O=C(Nc1cccc(F)c1)Nc1ncccc1OCc1ccc(F)cc1` the Activity [1] was 18%.

With `O=C(Nc1ccc(Cl)c(Cl)c1)Nc1ncccc1OCc1ccc(Cl)cc1` the Activity [1] was 47%.

With `Cc1ccc(NC(=O)Nc2nccnc2OCc2cccc(F)c2)cc1` the Activity [1] was 96%.

Work on `O=C(Nc1ccccc1)Nc1ncccc1OCc1ccccc1Cl` yielded an Activity [1] of 80%.

For `O=C(Nc1ccc(Cl)c(Cl)c1)Nc1ncccc1OCc1cccc(Cl)c1`, the Activity [1] was 10%.

`O=C(Nc1ccccc1F)Nc1nccnc1OCc1ccccc1` gave an Activity [1] of 123%.

`O=C(Nc1ccc(Cl)c(Cl)c1)Nc1ncccc1OCc1cccc(F)c1` showed an Activity [1] of 35%.

`O=C(Nc1ncccc1OCc1ccccc1Cl)Nc1cccc2ccccc12` gave an Activity [1] of 77%.

`O=C(Nc1ccc(C(F)(F)F)cc1)Nc1ncccc1OCc1cccc(F)c1` gave an Activity [1] of 23%.

For `O=C(Nc1ccccc1F)Nc1ncccc1OCc1ccccc1`, the Activity [1] was 69%.

With `O=C(Nc1cccc(F)c1)Nc1ncccc1OCc1ccccc1` the Activity [1] was 13%.

`O=C(Nc1ccc(C(F)(F)F)cc1)Nc1ncccc1OCc1cccc(Cl)c1` gave an Activity [1] of 27%.
